ChEMBL document CHEMBL4689842, “EUbOPEN Chemogenomics Library wave 1” (2021)

Test system: Fibroblast
Assay: Multiplex assay against human fibroblast
Assay type: toxicity, cell-based
Method in brief: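 Phenotypes for tubulin, mitochondrial mass and membrane permeability are expressed as per cents of healthy-nucleus cells. Cells were stained live at seeding with Hoechst33342, BioTracker Green Microtubule Cytoskeleton Dye, MitoTracker Red and Annexin V Alexa Fluor 680, then imaged after compound addition on a CQ1 microscope at 37°C and 5% CO2. Machine-learning gating in CellPathfinder separated Hoechst high-intensity objects from normal cells, divided normal cells by nuclear state (healthy, pyknosed, fragmented) and divided pyknosed cells into mitotic or apoptotic.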

[1] = 12 h, 1 µM, compound concentration 1 uM, replicate 1
[2] = 12 h, 1 µM, compound concentration 1 uM, replicate 2
[3] = 12 h, 10 µM, compound concentration 10 uM, replicate 1
[4] = 12 h, 10 µM, compound concentration 10 uM, replicate 2
[5] = 24 h, 1 µM, compound concentration 1 uM, replicate 1
[6] = 24 h, 1 µM, compound concentration 1 uM, replicate 2
[7] = 24 h, 10 µM, compound concentration 10 uM, replicate 1
[8] = 24 h, 10 µM, compound concentration 10 uM, replicate 2

CC[C@H](Nc1ncnc2[nH]cnc12)c1nc2cccc(F)c2c(=O)n1-c1ccccc1 [IDELALISIB]
Population Apoptotic (%) [1]: 91% | Population Fragmented Nuclei (%) [1]: 26% | Population Healthy Nuclei (%) [1]: 56% | Population Hoechst High Intensity Objects (%) [1]: 11% | Population Membrane Permeable-Phenotype (%) [1]: 12% | Population Mitochondria Different-Phenotype (%) [1]: 1% | Population Mitotic Cells (%) [1]: 8% | Population Normal (%) [1]: 88% | Population Pyknosed Nuclei (%) [1]: 17% | Population Tubulin-Different-Phenotype (%) [1]: 20% | Total Cell Count [1]: 222 | Population Apoptotic (%) [2]: 50% | Population Fragmented Nuclei (%) [2]: 56% | Population Healthy Nuclei (%) [2]: 34% | Population Hoechst High Intensity Objects (%) [2]: 30% | Population Membrane Permeable-Phenotype (%) [2]: 6% | Population Mitochondria Different-Phenotype (%) [2]: 26% | Population Mitotic Cells (%) [2]: 50% | Population Normal (%) [2]: 69% | Population Pyknosed Nuclei (%) [2]: 9% | Population Tubulin-Different-Phenotype (%) [2]: 53% | Total Cell Count [2]: 63 | Population Apoptotic (%) [3]: 58% | Population Fragmented Nuclei (%) [3]: 26% | Population Healthy Nuclei (%) [3]: 59% | Population Hoechst High Intensity Objects (%) [3]: 10% | Population Membrane Permeable-Phenotype (%) [3]: 14% | Population Mitochondria Different-Phenotype (%) [3]: 0% | Population Mitotic Cells (%) [3]: 41% | Population Normal (%) [3]: 89% | Population Pyknosed Nuclei (%) [3]: 13% | Population Tubulin-Different-Phenotype (%) [3]: 4% | Total Cell Count [3]: 199 | Population Apoptotic (%) [4]: 50% | Population Fragmented Nuclei (%) [4]: 58% | Population Healthy Nuclei (%) [4]: 33% | Population Hoechst High Intensity Objects (%) [4]: 34% | Population Membrane Permeable-Phenotype (%) [4]: 18% | Population Mitochondria Different-Phenotype (%) [4]: 31% | Population Mitotic Cells (%) [4]: 50% | Population Normal (%) [4]: 65% | Population Pyknosed Nuclei (%) [4]: 8% | Population Tubulin-Different-Phenotype (%) [4]: 25% | Total Cell Count [4]: 73 | Population Apoptotic (%) [5]: 59% | Population Fragmented Nuclei (%) [5]: 27% | Population Healthy Nuclei (%) [5]: 54% | Population Hoechst High Intensity Objects (%) [5]: 12% | Population Mitochondria Different-Phenotype (%) [5]: 5% | Population Mitotic Cells (%) [5]: 40% | Population Normal (%) [5]: 87% | Population Pyknosed Nuclei (%) [5]: 17% | Population Tubulin-Different-Phenotype (%) [5]: 15% | Total Cell Count [5]: 211 | Population Apoptotic (%) [6]: 40% | Population Fragmented Nuclei (%) [6]: 56% | Population Healthy Nuclei (%) [6]: 30% | Population Hoechst High Intensity Objects (%) [6]: 35% | Population Membrane Permeable-Phenotype (%) [6]: 0% | Population Mitochondria Different-Phenotype (%) [6]: 25% | Population Mitotic Cells (%) [6]: 60% | Population Normal (%) [6]: 65% | Population Pyknosed Nuclei (%) [6]: 12% | Population Tubulin-Different-Phenotype (%) [6]: 33% | Total Cell Count [6]: 60 | Population Apoptotic (%) [7]: 73% | Population Fragmented Nuclei (%) [7]: 22% | Population Healthy Nuclei (%) [7]: 59% | Population Hoechst High Intensity Objects (%) [7]: 13% | Population Membrane Permeable-Phenotype (%) [7]: 7% | Population Mitochondria Different-Phenotype (%) [7]: 0% | Population Mitotic Cells (%) [7]: 26% | Population Normal (%) [7]: 86% | Population Pyknosed Nuclei (%) [7]: 17% | Population Tubulin-Different-Phenotype (%) [7]: 1% | Total Cell Count [7]: 221 | Population Apoptotic (%) [8]: 0% | Population Fragmented Nuclei (%) [8]: 70% | Population Healthy Nuclei (%) [8]: 25% | Population Hoechst High Intensity Objects (%) [8]: 22% | Population Membrane Permeable-Phenotype (%) [8]: 26% | Population Mitochondria Different-Phenotype (%) [8]: 6% | Population Mitotic Cells (%) [8]: 100% | Population Normal (%) [8]: 77% | Population Pyknosed Nuclei (%) [8]: 5% | Population Tubulin-Different-Phenotype (%) [8]: 33% | Total Cell Count [8]: 77
